Assays:
CYP2B6 = target: T1, CYP2B6 (Homo sapiens, UniProt P20813); test: Product formation kinetic analysis; assay type: in vitro ADME; conditions: cDNA-expressed CYP2B6
T1 sequence (P20813 1-491): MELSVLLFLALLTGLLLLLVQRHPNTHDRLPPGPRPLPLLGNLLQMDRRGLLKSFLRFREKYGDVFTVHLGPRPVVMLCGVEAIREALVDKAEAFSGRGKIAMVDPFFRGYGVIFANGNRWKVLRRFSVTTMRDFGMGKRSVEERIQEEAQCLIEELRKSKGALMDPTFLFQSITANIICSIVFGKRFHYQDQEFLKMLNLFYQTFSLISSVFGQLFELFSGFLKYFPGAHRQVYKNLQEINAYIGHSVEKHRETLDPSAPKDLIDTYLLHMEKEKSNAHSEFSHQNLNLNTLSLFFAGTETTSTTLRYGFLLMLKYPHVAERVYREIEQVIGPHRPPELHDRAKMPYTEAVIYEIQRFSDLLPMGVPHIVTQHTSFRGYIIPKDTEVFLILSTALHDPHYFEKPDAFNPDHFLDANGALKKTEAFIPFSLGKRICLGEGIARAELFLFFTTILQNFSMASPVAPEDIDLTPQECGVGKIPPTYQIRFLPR
How it was run: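 cDNA-expressed CYP2B6 (5–20 nM) in 100 mM potassium phosphate pH 7.4 at 37 °C. Eight substrate concentrations, 0.5–100 μM (0.5–30 μM for one poorly soluble analogue); parent drug run the same way. NADPH regenerating system, 5–20 min, with linearity in enzyme and time set by pilot runs. Ice-cold acetonitrile stop. Product measured by SRM uHPLC-MS/MS or UV, without authentic standards. KM from a substrate-inhibition fit; fold change is analogue KM divided by the parent's 8-hydroxylation KM.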

rat CYP2B1 = target: T2, rat CYP2B1 (Rattus norvegicus, UniProt P00176); test: Comparison of metabolite formation by cDNA-expressed CYP2B1 and CYP2B6; assay type: in vitro ADME; conditions: 30 min; for Metabolite formation by CYP2B1 (in words): 10 nM cDNA-expressed CYP2B1, 10 μM substrate
T2 sequence (P00176 1-491): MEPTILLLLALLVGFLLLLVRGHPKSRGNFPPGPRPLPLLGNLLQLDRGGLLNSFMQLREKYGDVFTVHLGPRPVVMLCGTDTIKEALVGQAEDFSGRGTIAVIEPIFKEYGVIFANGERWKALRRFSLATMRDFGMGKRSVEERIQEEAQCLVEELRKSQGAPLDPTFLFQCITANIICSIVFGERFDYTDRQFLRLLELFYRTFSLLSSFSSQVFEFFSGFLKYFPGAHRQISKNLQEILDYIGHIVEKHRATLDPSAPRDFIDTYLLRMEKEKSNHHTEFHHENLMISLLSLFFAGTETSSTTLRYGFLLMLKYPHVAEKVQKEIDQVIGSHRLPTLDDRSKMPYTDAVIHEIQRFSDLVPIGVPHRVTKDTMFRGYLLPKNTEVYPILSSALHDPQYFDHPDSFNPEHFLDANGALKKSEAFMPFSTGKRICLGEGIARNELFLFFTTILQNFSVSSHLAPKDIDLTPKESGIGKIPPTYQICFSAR
How it was run: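 cDNA-expressed rat CYP2B1 or human CYP2B6 systems, both with cytochrome b5 (CYP:reductase:b5 molar ratio 1:1:2 for 2B1, 1:10:2 for 2B6), 10 nM, run side by side with 10 μM substrate in 100 mM potassium phosphate pH 7.4. 5 min preincubation at 37 °C, then NADPH regenerating system for 30 min at 37 °C. Acetonitrile stop, then uHPLC-MS or uHPLC-UV (220 nm). CYP2B1 peak height normalised to mean CYP2B6 peak height (100%). Three independent experiments, mean ± SEM.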

| SMILES | Km (CYP2B6) [µM] | Metabolite formation by CYP2B1 (in words) (rat CYP2B1) | other results |
| --- | --- | --- | --- |
| O=C1Nc2ccc(Cl)cc2[C@@](C#CC2CC2)(C(F)(F)F)O1 [EFV, (4S)-6-Chloro-4-(2-cyclopropylethynyl)-1,4-dihydro-4-(trifluoromethyl)-2H-3,1-benzoxazin-2-one, reference compound] | 3.6 ± 1.7 |  |  |
| CC1Nc2ccc(Cl)cc2C(C#CC2CC2)(C(F)(F)F)O1 (stereo not drawn) [analogue 1, 6-Chloro-4-(2-cyclopropylethynyl)-1,4-dihydro-2-methyl-4-(trifluoromethyl)-2H-3,1-benzoxazine] | ~1 |  |  |
| Nc1ccc(Cl)cc1[C@@](O)(C#CC1CC1)C(F)(F)F [(S)-5-Chloro-α-(cyclopropylethynyl)-2-amino-α-(trifluoromethyl)benzenemethanol] |  | displayed activity |  |
| O=C1Nc2ccc(Cl)cc2[C@@](/C=C/C2CC2)(C(F)(F)F)O1 [E-dihydroefavirenz, (E)-Dihydroefavirenz] |  | M2 formation |  |
| CCCC#CC1(C(F)(F)F)OC(=O)Nc2ccc(Cl)cc21 (racemic) [pentynyl analogue, rac 6-Chloro-1,4-dihydro-4-(1-pentynyl)-4-(trifluoromethyl)-2H-3,1-benzoxazin-2-one] |  | M4 and M5 formation |  |
| COc1ccc(C(=O)Nc2ccc(Cl)cc2C(O)(C#CC2CC2)C(F)(F)F)cc1 (racemic) [methoxybenzamide analogue, rac N-[4-Chloro-2-[3-cyclopropyl-1-hydroxy-1-(trifluoromethyl)-2-propynyl]phenyl]-4-methoxybenzamide] |  | did not form metabolites |  |
| O=C1CC(C#CC2CC2)(C(F)(F)F)c2cc(Cl)ccc2N1 (stereo not drawn) [analogue 4, 6-Chloro-4-(cyclopropylethynyl)-3,4-dihydro-4-(trifluoromethyl)-2(1H)-quinolinone] | 14 ± 6.4 |  |  |
| Nc1ccc(Cl)cc1[C@](O)(C#CC1CC1)C(F)(F)F [(R)-5-Chloro-α-(cyclopropylethynyl)-2-amino-α-(trifluoromethyl)benzenemethanol] |  | displayed activity |  |
| O=C1Nc2c(O)cc(Cl)cc2[C@@](C#CC2CC2)(C(F)(F)F)O1 [8-OH EFV, 8-hydroxyefavirenz] |  |  | Metabolite formed by CYP2B1 as percent of metabolite formed by CYP2B6 (rat CYP2B1; 10 nM enzyme, 10 μM substrate, CYP2B6 peak height set at 100%): ~48% |
